Assay results collected from several papers.
Lines come from different studies, so protocols differ.
Target: Dual specificity mitogen-activated protein kinase kinase 4 (MAP2K4, Homo sapiens, UniProt P45985)
One construct used (P45985 1-399): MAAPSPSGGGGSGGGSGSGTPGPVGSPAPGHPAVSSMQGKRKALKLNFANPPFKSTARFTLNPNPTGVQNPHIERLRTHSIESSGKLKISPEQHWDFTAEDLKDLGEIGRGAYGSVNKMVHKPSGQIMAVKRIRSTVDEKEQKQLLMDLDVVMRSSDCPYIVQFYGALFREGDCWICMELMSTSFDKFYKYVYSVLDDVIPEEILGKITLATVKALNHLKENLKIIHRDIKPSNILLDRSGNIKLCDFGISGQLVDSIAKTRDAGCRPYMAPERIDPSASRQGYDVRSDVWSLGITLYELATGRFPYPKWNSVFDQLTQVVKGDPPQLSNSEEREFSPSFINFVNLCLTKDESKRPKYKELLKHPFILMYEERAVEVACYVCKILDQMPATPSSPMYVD

Cc1sc(C(=O)NC2COC2)cc1-n1cc(NC(=O)Nc2c(F)cccc2Cl)cn1
remaining activity (enzyme activity; inhibitor; 10 µM): 93%

CN1CCN(c2cnc3c(C4CCN(C(=O)c5ccc(OC(F)(F)F)cc5N)CC4)ncnc3c2)CC1
remaining binding (cell-free assay; competition with immobilised ligand; 1 µM): 100%

Cc1ccc(C(=O)Nc2ccc(CN3CCN(C)CC3)c(C(F)(F)F)c2)cc1C#Cc1cnc2cccnn12
remaining activity (enzyme activity; inhibitor; 23.5 nM): 97%

Nc1ncnc2occ(-c3ccc(NC(=O)Nc4cc(C(F)(F)F)ccc4F)cc3)c12
remaining signal (cell-free assay; inhibitor; 20 µM): 3.9%

CCN1CCN(Cc2ccc(NC(=O)c3ccc(C)c(Oc4ccnc5[nH]ccc45)c3)cc2C(F)(F)F)CC1
inhibition (target engagement in cells; inhibitor; chemoproteomics; A-375; 0.5 µM): -23%

C[C@H](c1ccc(F)cc1)N(Cc1cccc(C(=O)O)c1)C(=O)c1cnc2ccccc2c1
remaining binding (cell-free assay; competition with immobilised ligand; 1 µM): 100%

CC(C)(C)c1nc(-c2cccc(NS(=O)(=O)c3c(F)cccc3F)c2F)c(-c2ccnc(N)n2)s1
remaining activity (enzyme activity; inhibitor; radiometric; 1 µM): 87%

CC(C)(O)[C@H]1CC[C@H](Nc2ccc3ncc(-c4cccc(C(F)(F)F)c4)n3n2)CC1
remaining activity (enzyme activity; inhibitor; 1 µM): 102%

CC(C)(C)c1nc2c(s1)c1nc(N)ncc1c1ccc(NS(=O)(=O)c3c(F)cccc3F)c(F)c12
remaining activity (enzyme activity; inhibitor; radiometric; 1 µM): 81%

CN(CCCC(F)(F)F)c1nccc(-c2cnn3ncccc23)n1
remaining binding (binding; 1 µM): 100%

O=C(Nc1cnn(-c2csc(C(=O)NC3COC3)c2)c1)Nc1ccccc1Cl
remaining activity (enzyme activity; inhibitor; 5 µM): 113%
